The text below walks through data of ChEMBL document CHEMBL1781932 (J Med Chem, 2011).

Data set [1] relates to Klebsiella pneumoniae. Description: Antimicrobial activity against tetracycline-susceptible Klebsiella pneumoniae isolate 109 by CLSI dilution method. Format: functional. The essentials: (§1)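 Broth microdilution per CLSI in fresh cation-adjusted Mueller Hinton broth, kept at 4 °C before testing, with defibrinated horse blood added as appropriate. Strains were from ATCC. MIC in µg/mL. Runs were accepted when comparator antibiotics against ATCC quality-control strains fell within recommended ranges.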

Data set [2] concerns Enterococcus faecalis. Description: Antimicrobial activity against tetracycline-susceptible Enterococcus faecalis isolate 103 by CLSI dilution method. The class given is functional. The essentials: as §1
Data set [3] deals with Staphylococcus aureus. Briefly: Antimicrobial activity against tetracycline-susceptible Staphylococcus aureus isolate 101 by CLSI dilution method. Format: functional.
In data set [4] the test system is Enterococcus faecalis. Briefly: Antimicrobial activity against tetracycline-resistant Enterococcus faecalis isolate 159 harboring […] gene by CLSI dilution method. The class given is functional.
Data set [5] is described as follows: Cmax in Sprague-Dawley rat at 1 mg/kg, iv administered as single dose measured after 24 to 48 hrs. Format: ADME, organism-based. The arrangement: dose 1 mg/kg, route intravenous. As to conditions: in vivo. The gist of the method:
(§2)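 Sprague-Dawley rats (n = 3) were fasted overnight (minimum 12 h) and given a single dose, iv 1 mg/kg or oral 10 mg/kg, in sterile water. Samples were taken over 24–48 h. PK parameters came from noncompartmental analysis.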

For data set [6], the system named is Escherichia coli. Description: Antimicrobial activity against tetracycline-susceptible Escherichia coli isolate 107 by CLSI dilution method. The class given is functional. The gist of the method: as §1
Another data set has as its system Acinetobacter baumannii. Description: Antimicrobial activity against tetracycline-susceptible Acinetobacter baumannii isolate 110 by CLSI dilution method. The class given is functional. The essentials:
as §1

The subject of data set [7] is Staphylococcus aureus. Description: Antimicrobial activity against tetracycline-resistant Staphylococcus aureus isolate 158 harboring tetK gene by CLSI dilution method. The class given is functional.
Data set [8] has as its system Streptococcus pneumoniae. Description: Antimicrobial activity against tetracycline-susceptible Streptococcus pneumoniae isolate 106 by CLSI dilution method. Format: functional. The essentials: as §1
Data set [9] is described as follows: Apparent volume of distribution in Sprague-Dawley rat at 1 mg/kg, iv administered as single dose measured after 24 to 48 hrs. As to conditions: in vivo.
The subject of data set [10] is Escherichia coli. Briefly: Antimicrobial activity against tetracycline-resistant Escherichia coli isolate 155 harboring tetA gene by CLSI dilution method. The class given is functional.
A short description of data set [11]: Elimination half life in Sprague-Dawley rat at 1 mg/kg, iv administered as single dose. Format: ADME, organism-based. The following applies: in vivo, read-out: beta t1/2 (converted). The arrangement: dose 1 mg/kg, route intravenous. The gist of the method:
as §2

A short description of data set [12]: Clearance in Sprague-Dawley rat at 1 mg/kg, iv administered as single dose measured after 24 to 48 hrs. The class given is ADME, organism-based. The arrangement: dose 1 mg/kg, route intravenous. The following applies: in vivo. The gist of the method:
as §2

In a further data set the test system is Rattus norvegicus. Description: Oral bioavailability in Sprague-Dawley rat at 10 mg/kg administered as single dose. Format: ADME, organism-based. The following applies: in vivo. The gist of the method:
as §2

The subject of data set [13] is Streptococcus pneumoniae. Description: Antimicrobial activity against tetracycline-resistant Streptococcus pneumoniae isolate 160 harboring tetM gene by CLSI dilution method. Format: functional.
For the next data set, the system named is Pseudomonas aeruginosa. Briefly: Antimicrobial activity against tetracycline-susceptible Pseudomonas aeruginosa isolate 111 by CLSI dilution method. Format: functional. The essentials:
as §1

For data set [14], the system named is Klebsiella pneumoniae. Briefly: Antimicrobial activity against tetracycline-resistant Klebsiella pneumoniae isolate 153 harboring tetA gene by CLSI dilution method. Format: functional.
Data set [15] concerns Staphylococcus aureus. Description: Antimicrobial activity against methicillin-, tetracycline-resistant Staphylococcus aureus isolate 161 harboring tetM gene by CLSI dilution method. Format: functional.
Data set [16] relates to Staphylococcus aureus. Briefly: Antimicrobial activity against tetracycline-susceptible Staphylococcus aureus Smith isolate 100 by CLSI dilution method. The class given is functional.
The nature of data set [17]: AUC (0 to infinity) in Sprague-Dawley rat at 1 mg/kg, iv administered as single dose measured after 24 to 48 hrs. The arrangement: time infinity, dose 1 mg/kg, route intravenous. The following applies: plasma. The class given is ADME, organism-based. The essentials: as §2
The next data set concerns Enterobacter cloacae. Description: Antimicrobial activity against tetracycline-susceptible Enterobacter cloacae isolate 108 by CLSI dilution method. Format: functional. The essentials: as §1
Data set [18] has as its system Staphylococcus aureus. Briefly: Antimicrobial activity against tetracycline-susceptible Staphylococcus aureus Smith isolate 100 infected in iv dosed mouse systemic infection model assessed as survival of mouse administered 60 mins post infection measured up to 48 hrs. The class given is functional. As to conditions: Smith isolate 100, iv, read-out: PD50. The essentials: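 Mouse septicemia model with S. aureus ATCC 13709 mixed with 5% mucin, given intraperitoneally at 2.1×10^6 cfu/mouse. Compound was dosed intravenously 60 min after infection at 0.3–30 mg/kg in sterile water, 6 mice/dose group, with untreated infection controls. Survival was followed over 48 h. PD50 was derived by Probit analysis with 95% CI.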

Data set [19] relates to Staphylococcus aureus. Description: Antimicrobial activity against tetracycline-susceptible Staphylococcus aureus Smith isolate 100 infected in po dosed mouse systemic infection model assessed as survival of mouse administered 60 mins post infection measured after 48 hrs. Format: functional. The following applies: Smith isolate 100, po, read-out: PD50. The gist of the method: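 Mouse septicemia model with S. aureus ATCC 13709 in 5% mucin, inoculated intraperitoneally at 2.1×10^6 cfu/mouse. Oral gavage dosing began 60 min post-infection at 0.3–30 mg/kg in sterile water, 6 mice/dose group, with untreated infection controls. Survival was assessed over 48 h. PD50 was obtained by Probit analysis with 95% CI.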

Molecules are shown by their SMILES. In brackets after ≈: the same amount, converted by molar mass.

By MIC is commonly meant the smallest concentration in the dilution series that meets the test's criterion for growth inhibition. Low readings indicate greater potency, high ones weaker potency. By Cmax is commonly meant the peak of the concentration-time curve. As a reminder, the clearance is a measure of how efficiently the substance is removed, as volume per time. Low values mean inefficient removal, high ones efficient removal. What is called AUC(0-inf) is total exposure, with the tail of the curve extrapolated. Lower therefore signals low exposure. On to `COc1c2c(c(O)c3cc(CN4CC(F)C4)ccc13)C(=O)C1=C(O)[C@]3(O)C(=O)C(C(N)=O)=C(O)[C@@H](N(C)C)[C@@H]3C[C@@H]1C2`, for which the MIC turned out to be 4 µg/mL (≈ 6.88 µM) against Klebsiella pneumoniae [1]; 0.125 µg/mL (≈ 0.215 µM) against Enterococcus faecalis [2]; 0.25 µg/mL (≈ 0.43 µM) against Staphylococcus aureus [3]; 2 µg/mL (≈ 3.44 µM) in the data set on Enterococcus faecalis [4]; 2 µg/mL (≈ 3.44 µM) with Escherichia coli [6]; 0.25 µg/mL (≈ 0.43 µM) with Acinetobacter baumannii. The minimum inhibitory concentration (MIC) in the data set with Staphylococcus aureus [7] amounted to 0.125 µg/mL (≈ 0.215 µM); in the data set with Streptococcus pneumoniae [8] it was 0.0156 µg/mL (≈ 0.0268 µM); against Escherichia coli [10] it was 8 µg/mL (≈ 13.8 µM); in the data set with Streptococcus pneumoniae [13], 0.0313 µg/mL (≈ 0.0538 µM); in the data set on Pseudomonas aeruginosa it was 32 µg/mL (≈ 55 µM); against Klebsiella pneumoniae [14], 8 µg/mL (≈ 13.8 µM). For the same compound, the minimal inhibitory concentration (MIC) with Staphylococcus aureus [15] came to 1 µg/mL (≈ 1.72 µM); against Staphylococcus aureus [16], 1 µg/mL (≈ 1.72 µM); with Enterobacter cloacae it was 8 µg/mL (≈ 13.8 µM). The same compound gave a Cmax in data set [5] of 237 ng/mL. For the same compound, the Vd in [9] is 5.06 L/kg. For the same compound, the half-life in data set [11] was 1.5 h. In addition, the clearance in data set [12] came to 63.9 mL/min/kg. In the data set with Rattus norvegicus, the F came out at 17.7%. In data set [17], the total exposure AUC(0-inf) is 451 ng·h/mL.

On to `CC(C)CNCc1ccc2cc3c(c(O)c2c1)C(=O)C1=C(O)[C@]2(O)C(=O)C(C(N)=O)=C(O)[C@@H](N(C)C)[C@@H]2C[C@@H]1C3`, for which the MIC was determined as 4 µg/mL (≈ 7.28 µM) against Klebsiella pneumoniae [1]; 0.5 µg/mL (≈ 0.91 µM) in the data set on Enterococcus faecalis [2]; 0.25 µg/mL (≈ 0.455 µM) against Staphylococcus aureus [3]; 4 µg/mL (≈ 7.28 µM) against Enterococcus faecalis [4]; 1 µg/mL (≈ 1.82 µM) against Escherichia coli [6]; 0.5 µg/mL (≈ 0.91 µM) against Acinetobacter baumannii. Also, the minimum inhibitory concentration (MIC) was determined as 0.25 µg/mL (≈ 0.455 µM) against Staphylococcus aureus [7]; 0.0156 µg/mL (≈ 0.0284 µM) against Streptococcus pneumoniae [8]; 4 µg/mL (≈ 7.28 µM) in the data set with Escherichia coli [10]; 0.25 µg/mL (≈ 0.455 µM) against Streptococcus pneumoniae [13]; 32 µg/mL (≈ 58.2 µM) in the data set with Pseudomonas aeruginosa; 4 µg/mL (≈ 7.28 µM) with Klebsiella pneumoniae [14]. Moreover, the minimal inhibitory concentration (MIC) in the data set with Staphylococcus aureus [15] was 4 µg/mL (≈ 7.28 µM); in the data set with Staphylococcus aureus [16] it was 1 µg/mL (≈ 1.82 µM); against Enterobacter cloacae it was 2 µg/mL (≈ 3.64 µM). This compound had a Cmax in data set [5] of 891 ng/mL. Besides, the Vd in data set [9] was found to be 3.16 L/kg. In addition, the half-life in [11] is 5.87 h. The compound further returned a clearance in data set [12] of 6.22 mL/min/kg. Besides, the F in the data set with Rattus norvegicus turned out to be 1.9%. Moreover, the ED50 with Staphylococcus aureus [18] amounted to 0.62 mg/kg. In addition, in [17], the AUC(0-inf) was found to be 2680 ng·h/mL.

Regarding `COCCNCc1ccc2cc3c(c(O)c2c1)C(=O)C1=C(O)[C@]2(O)C(=O)C(C(N)=O)=C(O)[C@@H](N(C)C)[C@@H]2C[C@@H]1C3`, the minimum inhibitory concentration (MIC) in the data set with Klebsiella pneumoniae [1] turned out to be 4 µg/mL (≈ 7.25 µM); with Enterococcus faecalis [2] it was 0.5 µg/mL (≈ 0.906 µM); against Staphylococcus aureus [3], 0.25 µg/mL (≈ 0.453 µM); against Enterococcus faecalis [4] it was 8 µg/mL (≈ 14.5 µM); in the data set with Escherichia coli [6], 1 µg/mL (≈ 1.81 µM); against Acinetobacter baumannii it was 1 µg/mL (≈ 1.81 µM). For the same compound, the MIC with Staphylococcus aureus [7] came out at 0.5 µg/mL (≈ 0.906 µM); in the data set on Streptococcus pneumoniae [8], 0.0156 µg/mL (≈ 0.0283 µM); against Escherichia coli [10] it was 8 µg/mL (≈ 14.5 µM); against Streptococcus pneumoniae [13], 0.5 µg/mL (≈ 0.906 µM); against Pseudomonas aeruginosa, 32 µg/mL (≈ 58 µM); with Klebsiella pneumoniae [14], 8 µg/mL (≈ 14.5 µM). Moreover, the MIC against Staphylococcus aureus [15] came out at 4 µg/mL (≈ 7.25 µM); in the data set on Staphylococcus aureus [16], 1 µg/mL (≈ 1.81 µM); in the data set on Enterobacter cloacae it was 2 µg/mL (≈ 3.63 µM). This compound yielded a Cmax in [5] of 633 ng/mL. In data set [9], the Vd was found to be 3.78 L/kg. Also, the half-life in data set [11] is 5.19 h. Moreover, the clearance in [12] was determined as 8.43 mL/min/kg. In the data set on Rattus norvegicus, this compound returned an F of 2.8%. Also, the ED50 in the data set with Staphylococcus aureus [18] was determined as 0.43 mg/kg. Moreover, the total exposure AUC(0-inf) in data set [17] came out at 1980 ng·h/mL.

As to `CN(C)[C@@H]1C(O)=C(C(N)=O)C(=O)[C@@]2(O)C(O)=C3C(=O)c4c(O)cccc4[C@@](C)(O)[C@H]3C[C@@H]12` [TETRACYCLINE], in data set [5], the Cmax is 583 ng/mL. For the same compound, the ED50 came to 8.1 mg/kg with Staphylococcus aureus [19] and 0.35 mg/kg in the data set with Staphylococcus aureus [18]. Moreover, inhibition of growth in the data set with Staphylococcus aureus [16] (MIC) required 0.25 µg/mL (≈ 0.563 µM).
